Source: PubChem
Dynein transport: dynein cargo transport inhibition; 3617.4 mouse cells, GR-EGFP nuclear translocation imaging; test concentration mostly 20 µM; stimulated with dexamethasone, 1 µM; hits give low values; z-score, hits read low; 220,000 tested, 0.47% active;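 active = plate z-score of nuclear minus cytoplasmic receptor signal below a set negative limit, without overly bright fluorescence or cell loss, cut at about -3.5 in these data, passing the limit was not always enough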;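 also: z-score of nuclear minus cytoplasmic ring GR-EGFP intensity difference per well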
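Buffer or medium: tetracycline-free induction medium containing charcoal-stripped FBS / Reagent: dexamethasone agonist, 1.0 µM final, for 30 min / Technique: automated 10x imaging of fixed Hoechst-stained cells / Times: induction 48 h, compound 1 h, agonist 30 min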
XBP1 UPR activ: adaptive UPR (XBP1) activation; CHO-XBP1 luciferase reporter, IRE1-XBP1 UPR activation, luminescence; percent of tunicamycin response, DMSO as zero; activation, % at 20 µM; 330,000 tested, 0.33% active; AID 463104;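 active = versus positive control, 20 µM dose yields 30% or more activation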;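 also: 100% = tunicamycin at 10 µg/mL and 0% = DMSO only wells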
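Test system: CHO-XBP1 luciferase reporter cells | Buffer or medium: Serum-containing F12 medium, 10% FBS | Schedule: 6 h compound exposure at 37 °C, 5% CO2 | Detection: Steady-Glo luciferase glow luminescence, 10 min after reagent addition | Read-out basis: Activation, % of tunicamycin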
CHOP UPR activ: activators of apoptotic arm of unfolded protein response (CHOP) | CHO-CHOP luciferase reporter, UPR activation, luminescence; percent of tunicamycin response over DMSO baseline | activation, % at 10 µM | 330,000 tested, 0.34% active | AID 449763;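 active = at 10 µM dose, activation of 40% or more, normalized to positive control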;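 also: 100% = tunicamycin at 10 µg/mL and 0% = DMSO alone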
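Material: CHO-CHOP cells, stable luciferase reporter of PERK-eIF2a-CHOP signalling; quantity: 500 reporter cells seeded per well; buffer or medium: F12 medium containing 10% fetal bovine serum; compound: one dose, 10 µM in 0.5% DMSO; incubation: 6 h compound treatment, 37 °C; measured by: Steady-Glo luciferase luminescence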
Lmaj promast: Leishmania major promastigote growth inhibition; Leishmania major promastigotes, resazurin fluorescence viability; inhibition, % at 10 µM; 200,000 tested, 9% active; AID 1063; in the data active = inhibition above about 50%;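 also: promastigotes grown with compound for 44 hours at 28 °C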
CHOP inhibitor: blocks CHOP induction under ER stress; CHO-K1 CHOP-promoter luciferase, tunicamycin-induced, 15-18 h; inhibition, % at 10 µM; 220,000 tested, 3.8% active;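 active = compounds that reduced the stress-induced luciferase reporter signal by more than about 70% of percent inhibition, limit read from the data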;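 also: 0% = tunicamycin plus vehicle and 100% = wells without tunicamycin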
T cruzi inh: blocks replication of Trypanosoma cruzi; T. cruzi beta-gal in NIH3T3, luminescence, 90 h; inhibition, % (no concentration beside the values); 300,000 tested, 1.4% active;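 active = mean inhibition across valid replicates above about 55%, limit read from the data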;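 also: signal also drops with host cell toxicity which is not excluded here; 0% = plate median of DMSO wells and 100% = zero luminescence signal; higher percent means less beta-gal luminescence so fewer parasites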
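Assay system: NIH/3T3 host cells with β-galactosidase reporter T. cruzi; input: 5,000 host fibroblasts per well; compound: single 50 nL compound addition per well in DMSO; timing: ≥90 h infection period, 3 h prior cell attachment; measured by: GalScreen β-gal luminescence, detergent lysis, 60 min; evaluation: percent inhibition of parasite-derived β-gal signal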
* marks the source's active call; other numbers are inactive results; / = no result given. The entries come from a sample that favours hits as a whole.

SMILES	Dynein transport	XBP1 UPR activ	CHOP UPR activ	Lmaj promast	CHOP inhibitor	T cruzi inh
COc1ccc(-c2nc(CN3CCCCC3c3nccn3C)c(C)o2)c(C)c1C (configuration not stated)	-0.987	-4.7	1.2	96.5*	-1.8	11.9
CC(=O)NN1C(=O)/C(=C2/Sc3ccc(Cl)cc3N2C)SC1=S	/	17.2	2.0	/	/	-0.2
CCN(CC)CCCOc1ccc(Cl)c(Cl)c1	0.254	-0.5	0.9	83.4*	14.4	51.6
Cc1cc(C)c2nc(Nc3nc(-c4ccccc4)cc(=O)[nH]3)nc(C)c2c1	1.17	27.2	25.6	/	7.0	24.9
CC1CCCN(CCCN2C(=O)C3C(C(=O)Nc4cccc(Cl)c4)C4C=CC3(O4)C2C(=O)NC2CCCCC2)C1 (configuration not stated)	/	1.1	0.0	/	/	6.2
O=C(c1ccc(S(=O)(=O)Cc2ccccc2Cl)c([N+](=O)[O-])c1)N1CCN(c2ccccn2)CC1	-0.999	-2.6	2.0	89.3*	-14.8	-24.4
CCOc1ccc(Br)cc1/C(C)=N\NC1=NCCN1	-1.39	-6.8	1.0	94.6*	11.2	0.8
CCN(CC(=O)NCc1ccc(F)cc1)CC(=O)Nc1ccc(S(=O)(=O)N2CCCC2)cc1	-0.523	-1.8	-1.5	98.3*	3.7	9.2
Cc1cccc(OC(C)C(=O)Nc2nccs2)c1 (configuration not stated)	/	-1.4	0.9	/	/	-4.0
Cc1nn(CCC(=O)O)c2nc(-c3cccnc3)cc(C(F)(F)F)c12	0.125	-2.6	0.1	8.8	18.1	-2.8
Cc1cc(S(=O)(=O)N2CCOCC2)ccc1NC(=O)c1ccc(F)cc1	/	-3.0	0.2	/	/	-10.3
COc1ccc(C2NC(=O)N(CCCC(=O)O)C(C)=C2C(=O)OCc2ccccc2)cc1 (configuration not stated)	/	-3.2	0.4	/	/	0.2
Cc1ccc(NC(=S)N/N=C/c2ccc(Cl)c([N+](=O)[O-])c2)cc1	-0.737	-0.3	0.2	1.9	79.8*	2.7
Cc1ccc(C(=O)Nc2nc(-c3ccccn3)cs2)s1	/	6.9	31.1	/	/	/
CCOC(=O)N1CCN(S(=O)(=O)N2CCCC(C(=O)NCCc3ccc(OCC)c(OCC)c3)C2)CC1 (configuration not stated)	/	-6.8	0.9	/	/	5.6
COc1ccc(OC)c(-c2cc(C(=O)Nc3c(C)nn(Cc4ccccc4Cl)c3C)no2)c1	0.906	0.0	3.9	52.2*	42.1	39.0
COc1ccc(S(=O)(=O)Nc2cccc(S(=O)(=O)N3CCCC3)c2)cc1OC	/	-2.3	-0.2	/	/	-1.0
CC(=O)Oc1c(-c2ccco2)oc2ccccc2c1=O	0.654	0.3	1.3	-7.7	17.0	-9.3
C[C@]12CC[C@@H]3c4ccc(O)cc4CC[C@H]3[C@@H]1CC[C@@H]2O	-0.435	4.7	1.8	-3.2	24.8	-6.3
Cn1cccc1Cc1nnc(SCC(=O)Nc2cccc(Cl)c2)n1-c1ccc(F)cc1	1.01	-0.5	-0.3	61.8*	75.0*	-10.3
Cc1ccc(C)c(CN2C(=O)C3(OCCCO3)c3ccccc32)c1	-0.514	-2.7	-0.5	57.9*	43.6	16.9
CCN(CC)C(=O)c1sc(NC(=O)Cc2ccccc2)c(C#N)c1C	0.51	-4.0	-0.4	-4.5	4.9	-1.3
Cc1ccc(S(=O)(=O)N2CCOCC2)cc1C(=O)OC(C)C(=O)c1ccccc1 (configuration not stated)	/	-3.4	1.8	/	/	1.9
Cc1ccc(NC(=S)NC(C)CCc2ccccc2)cc1C (configuration not stated)	0.398	0.5	1.2	90.3*	-22.5	29.5
COC(=O)c1cc(CN2CCN(c3ccccc3)CC2)ccc1O	/	-2.5	2.7	/	/	1.3
SMILES	Dynein transport	XBP1 UPR activ	CHOP UPR activ	Lmaj promast	CHOP inhibitor	T cruzi inh
c1ccc2sc(NC3=NCN(C4CCCCC4)CN3)nc2c1	-0.362	2.0	1.9	2.4	39.0	-2.1
O=C(Nc1ccc(Oc2ccc(NC(=O)c3ccco3)c(NC(=O)c3ccco3)c2)cc1)c1ccco1	1.72	1.4	1.7	98.1*	40.5	-31.2
Cc1c(CN2CCC(CO)(Cc3cccc(C(F)(F)F)c3)CC2)c2ccccc2n1C	3.2	2.8	0.0	86.7*	20.7	56.2*
O=C(CN1CCCCC1)Nc1cc(S(=O)(=O)N2CCOCC2)ccc1N1CCCC1	/	-2.5	-0.2	/	/	/
COc1ccc(Nc2nc(-c3cccs3)nc3ccccc23)cc1S(=O)(=O)N1CCOCC1	/	24.8	3.6	/	/	54.6*
COc1cccc(C2CCCCN2Cc2nc(-c3ccc(C)o3)oc2C)c1 (configuration not stated)	1.12	-4.2	0.1	-5.8	12.4	11.3
C(=N\N=C\c1ccccn1)/c1ccccn1	/	3.6	1.4	/	/	-11.3
O=C(C1CCCN(S(=O)(=O)c2cccs2)C1)N1CCN(C2CCCCC2)CC1 (configuration not stated)	-0.457	-2.0	-0.4	83.0*	5.2	16.6
COCCn1c(-c2ccc(OC)cc2)nc2oc3cc(OC)ccc3c(=O)c2c1=O	0.543	-2.4	0.6	55.0*	9.6	11.2
CCN1CCN(CCCNC(=O)c2ccc3c(Cl)c4c(nc3c2)CCCC4)CC1	/	-0.7	-0.4	/	/	6.9
COc1ccc(OCC(=O)NC2CCSc3ccccc32)cc1 (configuration not stated)	/	1.1	0.0	/	/	/
COc1ccc(/C=C\C(=O)c2c(O)ccc3c(C)cc(=O)oc23)cc1OC	-2.77	6.2	16.9	100.2*	73.3*	/
CSCCC(NS(=O)(=O)c1ccccc1)C(=O)OCc1cc(=O)oc2cc(O)ccc12 (configuration not stated)	/	-1.3	0.9	/	/	-13.1
COc1ccccc1N1CCN(C2CCCCC2NS(=O)(=O)c2ccccc2)CC1 (configuration not stated)	/	0.2	1.4	/	/	18.9
O=C(Oc1c(CN2CCOCC2)cc(Cl)c2cccnc12)c1cccs1	-1.2	13.5	-0.7	100.0*	-60.0	29.5
COc1ccc(S(=O)(=O)N2CCCN(Cc3cccc(F)c3)CC2)cc1	-0.0818	-0.7	-1.8	89.7*	11.0	-20.1
COc1cccc(C(=O)NCC2CCN(c3ccc(S(=O)(=O)N4CCOCC4)cc3)CC2)c1	-0.463	-2.4	0.2	64.4*	-20.3	5.6
Cc1ccc(-c2cc(C(=O)NCc3ccccn3)c3ccccc3n2)cc1C	0.241	4.3	-1.7	87.8*	14.7	7.4
Cc1ccc(NC(=O)CCC(=O)NNC(=O)Nc2cccc(Cl)c2)c(C)c1	/	-2.7	0.1	/	/	18.6
Cc1ccc2[nH]c(O)c(N=Nc3nc4ccccc4s3)c2c1	-0.638	-2.2	0.9	/	5.7	60.9*
